Data on 19 compounds can be found in ChEMBL document CHEMBL1145138, “Design and synthesis of 4-azaindoles as inhibitors of p38 MAP kinase” (J Med Chem, 2003).

Each structure is given as a SMILES string.

The target of data set [1] is Mitogen-activated protein kinase 14 (Homo sapiens, UniProt Q16539). The experiment in a line: In vitro inhibitory concentration against Mitogen-activated protein kinase p38 alpha.
The target of data set [2] is Mitogen-activated protein kinase 14 (Rattus norvegicus) (UniProt P70618). Kind of data set: In vivo percent inhibition of LPS stimulated TNF alpha synthesis in rat at a concentration of 30 mg/kg. The format is functional, organism-based. Details: dose 30 mg/kg. Put shortly: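 Female Wistar/Han rats, 8 per group, were dosed orally at −30 min with compound in CMC vehicle (0.9% NaCl, 0.5% Na-CMC, 0.4% polysorbate 80, 0.9% benzyl alcohol) or with vehicle alone. LPS 50 μg/kg was given ip at 0 h. At 1.5 h, blood was taken by cardiocentesis after CO₂ euthanasia, and serum TNFα was measured by ELISA against vehicle controls.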
Sequence of Mitogen-activated protein kinase 14 (Rattus norvegicus) (P70618 whole entry): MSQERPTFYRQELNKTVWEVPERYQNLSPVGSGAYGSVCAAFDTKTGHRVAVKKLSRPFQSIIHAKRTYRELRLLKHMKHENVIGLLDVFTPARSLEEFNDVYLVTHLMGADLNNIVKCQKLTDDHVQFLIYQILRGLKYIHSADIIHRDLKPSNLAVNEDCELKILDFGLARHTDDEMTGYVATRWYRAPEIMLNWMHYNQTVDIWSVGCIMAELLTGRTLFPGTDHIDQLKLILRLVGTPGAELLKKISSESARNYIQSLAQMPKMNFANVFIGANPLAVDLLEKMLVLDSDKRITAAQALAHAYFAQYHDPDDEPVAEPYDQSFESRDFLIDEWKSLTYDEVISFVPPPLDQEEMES

The target is the same in data set [3]. Kind of data set: In vivo percent inhibition of LPS stimulated TNF alpha synthesis in rat at a concentration of 10 mg/kg.
Data set [4] is described as follows: AUC at a dose of 10 mg/Kg administered to female hanover-wistar rat intravenously. The format is ADME, organism-based. The note with it: plasma, iv. Put shortly: (§1)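 Female Wistar/Han rats weighing 180–220 g, 3 per dose regime, received a single 10 mg/kg IV bolus in 50% cyclodextran/water. Blood was drawn under CO₂:O₂ (60:40) via orbital sinus or cardiac puncture at 1, 3, 6, 8 and 24 h. Plasma was protein-precipitated with acetonitrile, diluted in 50 mM formate buffer and quantified by LC/MS.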

For data set [5], the system named is Rattus norvegicus. The experiment in a line: AUC at a dose of 10 mg/Kg administered to female hanover-wistar rat per orally. The note with it: in vivo, po. The format is ADME, organism-based, Plasma. Put shortly:
(§2)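 Female Wistar/Han rats (180–220 g, n=3 per regime) received a single 10 mg/kg oral suspension in 0.9% NaCl, 0.5% Na-CMC, 0.4% polysorbate 80 and 0.9% benzyl alcohol. Blood was taken at 1, 3, 6, 8 and 24 h by orbital sinus or cardiac puncture. Plasma drug was measured by LC/MS after acetonitrile precipitation; the comparison arm was a 10 mg/kg IV bolus.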

Data set [6] in a line: CL at a dose of 10 mg/Kg administered to female hanover-wistar rat intravenously. The format is ADME, organism-based. The following applies: in vivo, iv. Put shortly: as §1
A short description of data set [7]: C max at a dose of 10 mg/Kg administered to female hanover-wistar rat intravenously. Type of data set: ADME, organism-based. Details: dose 10 mg/Kg, route intravenous. The note with it: in vivo, iv. Put shortly: as §1
A short description of data set [8]: C max at a dose of 10 mg/Kg administered to female hanover-wistar rat per orally. The format is ADME, organism-based. Details: dose 10 mg/Kg, route oral. The note with it: in vivo, po. Put shortly:
as §2

The nature of data set [9]: Bioavailability at a dose of 10 mg/Kg administered to female hanover-wistar rat per orally. Type of data set: ADME, organism-based. The note with it: in vivo, po. Put shortly:
as §2

The nature of data set [10]: T 1/2 at a dose of 10 mg/Kg administered to female hanover-wistar rat intravenously. The format is ADME, organism-based. The note with it: in vivo, iv. Put shortly:
as §1

The nature of data set [11]: T 1/2 at a dose of 10 mg/Kg administered to female hanover-wistar rat per orally. Type of data set: ADME, organism-based. The following applies: in vivo, po. Put shortly:
as §2

Data set [12] in a line: T max at a dose of 10 mg/Kg administered to female hanover-wistar rat per orally. The format is ADME, organism-based. The note with it: in vivo, po. Put shortly:
as §2

As a reminder, the IC50 is the midpoint of a concentration-inhibition curve. For orientation: inhibition means how much of the control response was suppressed. Usually AUC stands for the area under the concentration-time curve, a measure of exposure. Low readings indicate low exposure, high ones high exposure. In general, clearance refers to the volume of plasma or blood freed of the substance per unit of time. A low value points to a low capacity for elimination. A word on the Cmax: it is the highest concentration seen after dosing. As a reminder, the bioavailability is the share of a dose that reaches the circulation, judged against a reference dose that is usually intravenous. Read a low bioavailability as poor availability. A word on the half-life: it is how long it takes for the measured level to halve. The low end stands for fast loss, the high end for slow loss. The Tmax is the time at which the peak concentration occurs.

Sequence of Mitogen-activated protein kinase 14 (Q16539 whole entry): as the sequence (P70618 whole entry) above, with V17I, H48L, A263T, E321D, F332L counted along it

`OCCNc1cc(-c2[nH]c3cccnc3c2-c2ccc(F)cc2)ccn1`: the IC50 in data set [1] was 3 nM. The inhibition in data set [2] came out at 88%.

As to `Fc1ccc(-c2c(-c3ccncc3)[nH]c3cncnc23)cc1`, 895 nM corresponded to half-maximal inhibition in data set [1] (IC50). The same compound displayed an inhibition in [2] of 26%.

`Fc1ccc(-c2c(-c3ccncc3)oc3cccnc23)cc1` yielded an inhibition in data set [2] of 44%.

The compound `CCC(O)CNc1cc(-c2[nH]c3cccnc3c2-c2ccc(F)cc2)ccn1` (stereo unspecified) registered an IC50 in data set [1] of 3 nM. This compound yielded an inhibition in [3] of 85%.

In turn, `CCn1c(-c2ccncc2)c(-c2ccc(F)cc2)c2ncccc21` came in with an IC50 in data set [1] of 24 nM. The same compound displayed an inhibition in [2] of 41%.

`Fc1ccc(-c2c(-c3ccncc3)[nH]c3ccccc23)cc1` came in with an IC50 in data set [1] of 1800 nM. That is a single-digit micromolar value.

Compound `OCCCCNc1cc(-c2[nH]c3cccnc3c2-c2ccc(F)cc2)ccn1` returned an IC50 in [1] of 5 nM. Also, the inhibition in data set [2] came to 69%.

Compound `Cn1c(-c2ccncc2)c(-c2ccc(F)cc2)c2ncccc21` gave an IC50 in data set [1] of 98 nM. For the same compound, in data set [2], the inhibition came to 53%.

Compound `Fc1ccc(-c2c(-c3ccncc3)n(CCN3CCOCC3)c3cccnc23)cc1` displayed an IC50 in [1] of 185 nM. In data set [2], the inhibition is 79%.

The compound `O=C(O)Cn1c(-c2ccncc2)c(-c2ccc(F)cc2)c2ncccc21` registered an IC50 in [1] of 23600 nM. In [2], the inhibition is 50%.

On to `Fc1ccc(-c2c(-c3ccncc3)[nH]c3nccnc23)cc1`, for which half-maximal inhibition in data set [1] (IC50) required 53 nM. Besides, in data set [2], the inhibition was 98%.

In data set [1], `OCCn1c(-c2ccncc2)c(-c2ccc(F)cc2)c2ncccc21` came in with an IC50 of 172 nM.

On to `Fc1ccc(-c2c(-c3ccncc3)n(CCN3CCCCC3)c3cccnc23)cc1`, for which, in [1], it took 1970 nM to reach half-maximal inhibition (IC50). This compound returned an inhibition in [2] of 75%.

In turn, `C[C@@H](O)CNc1cc(-c2[nH]c3cccnc3c2-c2ccc(F)cc2)ccn1` displayed an IC50 in [1] of 1 nM. The exposure (AUC) amounted to 27.5 µM·h in data set [4] and 8.4 µM·h in data set [5]. This compound also gave a clearance in [6] of 16.7 mL/min/kg. Moreover, the Cmax in data set [7] stood at 8.8 µM; in data set [8], 2.8 µM. This compound registered a bioavailability in [9] of 30.5%. The inhibition in data set [2] was determined as 76%. The half-life in data set [10] is 2.9 h; in data set [11], 1.5 h. Further, the Tmax in [12] is 1 h.

In turn, `Fc1ccc(-c2c(-c3ccncc3)n(CCN3CCCC3)c3cccnc23)cc1` showed an IC50 in data set [1] of 217 nM. In [2], this compound came in with an inhibition of 86%.

For the compound `Fc1ccc(-c2c(-c3ccncc3)[nH]c3ccncc23)cc1`, in [1], 3100 nM corresponded to half-maximal inhibition (IC50).

`Fc1ccc(-c2c(-c3ccncc3)[nH]c3cccnc23)cc1` displayed an IC50 in data set [1] of 6.5 nM. For the same compound, in [2], the inhibition came out at 46%.

Turning to `Nc1ncnc2c1cc(-c1ccncc1)n2-c1ccc(F)cc1`, the IC50 in data set [1] worked out at 3300 nM.

Turning to `COCCn1c(-c2ccncc2)c(-c2ccc(F)cc2)c2ncccc21`, the IC50 in data set [1] was found to be 21 nM.
